Here are results for 38 molecules from ChEMBL document CHEMBL1949587 (Bioorg Med Chem, 2012).

Data set [1] has as its system HUVEC. Briefly: Antiangiogenic activity in HUVEC assessed as inhibition of VEGF-induced cell proliferation after 4 days. It counts as functional, cell-based. The conditions noted are these: Homo sapiens, 96 h. An outline of the steps:
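HUVECs maintained in RPMI1640 with 10% FCS, 50 μg/mL heparin and ECGS, then seeded at 3000 cells/well in RPMI1640 with 5% FCS and 20 ng/mL VEGF, with compound at serially diluted concentrations. Incubated at 37 °C, 5% CO₂. Read-out is Cell Counting Kit-8, absorbance at 450 nm. Inhibition = (1−T/C)×100 against untreated control.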

Data set [2] relates to HCT-116. Briefly: Antiproliferative activity against human HCT116 cells. It counts as cell-based.
Data set [3] concerns HUVEC. Briefly: Selectivity ratio of IC50 for human HCT116 cells to IC50 for HUVEC cells.
Data set [4] is described as follows: Clearance in mouse liver microsome at 5 uM after 60 mins by LC-MS/MS analysis. It counts as ADME. As to conditions: liver microsomes, read-out: CLH. An outline of the steps: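 Test compound at 5 µM incubated with mouse liver microsomes, 1.0 mg protein/mL, in 50 mM potassium phosphate pH 7.4 at 37 °C. Started by adding NADPH generating system (glucose 6-phosphate 3.2 mM, β-NADP 2.6 mM, MgCl2 6.5 mM). Substrate depletion measured against internal standard. Intrinsic clearance is the first-order decay constant normalized to protein.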

A short description of data set [5]: Solubility of the compound in fasted state simulated intestinal fluid at 10 mM after 2 hrs by HPLC-UV analysis. Format: physicochemical. An outline of the steps: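 Triplicate samples made from 10 mM DMSO stocks. DMSO evaporated (1 h), residue dissolved in FaSSIF and shaken 2 h. Solutions filtered, filtrate analysed by UV or HPLC-UV against a four-point calibration curve from the stocks. Result in µg/mL.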

pIC50: −log10 of the molar value. Values after ≈ are worked out from the molar mass of the structure shown.

Take `CCCOc1ccc(C(N)=O)cc1/C=C/c1ccc(Cl)cc1`: the values for the negative-log IC50 (pIC50) in data set [1] and in data set [2] were 5.89 and below 4.30, respectively. Also, the “Ratio IC50” value in data set [3] turned out to be 38. Besides, the microsomal CLint at 5 µM in data set [4] worked out at 83 µL/min/mg. Further, the solubility at 2 h, 10000 µM in data set [5] is 4 µg/mL (≈ 12.7 µM).

Turning to `COc1ccc(C(N)=O)cc1/C=C/c1ccc(F)cc1`, the results for the pIC50 in data set [1] and in data set [2] were 5.68 and 4.62, respectively. Moreover, in data set [3], the “Ratio IC50” value is on record as 11.

Consider `COc1ccc(C(N)=O)cc1/C=C/c1ccccc1C`, for which the negative logarithm of the IC50 (pIC50) was 5.64 in data set [1] and 4.96 in data set [2]. In data set [3], the “Ratio IC50” value came to 4.8.

As for `CNC(=O)c1ccc(OC)c(/C=C/c2ccc(Cl)cc2)c1`, the negative-log IC50 (pIC50) in data set [1] was 6.72; in data set [2], 4.80. Besides, in data set [3], the “Ratio IC50” value is 84. For the same molecule, the microsomal CLint at 5 µM in data set [4] is 331 µL/min/mg. This molecule returned a solubility at 2 h, 10000 µM in data set [5] of 24 µg/mL (≈ 79.5 µM).

As for `COc1ccc(C(N)=O)cc1/C=C/c1ccc(Cl)cc1Cl`, the figures for the pIC50 in data set [1] and in data set [2] were 5.59 and below 4.30, respectively. In data set [3], the “Ratio IC50” value is reported as above 19.

Regarding `CN(C)CCOc1ccc(C(N)=O)cc1/C=C/c1ccc(Cl)cc1`, the pIC50 in data set [1] was 5.08; in data set [2] it was 5.31. For the same molecule, the “Ratio IC50” value in data set [3] is 0.6. Further, the microsomal CLint at 5 µM in data set [4] came out at 288 µL/min/mg. Further, the concentration in solution in data set [5] (solubility at 2 h, 10000 µM) came to 109 µg/mL (≈ 316 µM).

For the molecule `NC(=O)c1ccc(OCCOCCO)c(/C=C/c2ccc(Cl)cc2)c1`, the figures for the pIC50 in data set [1] and in data set [2] were 4.96 and 4.42, respectively. The microsomal CLint at 5 µM in data set [4] stood at 247 µL/min/mg. Besides, the solubility at 2 h, 10000 µM in data set [5] was 74 µg/mL (≈ 205 µM).

Consider `COc1ccc(C(N)=O)cc1/C=C/c1ccc(C#N)cc1`, for which the pIC50 in data set [1] was 5.51; in data set [2], 4.80. Moreover, the “Ratio IC50” value in data set [3] came out at 5.2.

In the case of `COc1ccc(C(N)=O)cc1/C=C/c1ccc(Cl)cc1F`, the pIC50 was 5.77 in data set [1] and below 5.00 in data set [2]. Moreover, in data set [3], the “Ratio IC50” value is on record as above 5.9.

Turning to `COc1ccc(C(N)=O)cc1/C=C/c1ccc(Br)cc1`, the pIC50 is 6.25 in data set [1] and 4.66 in data set [2]. In data set [3], the “Ratio IC50” value was found to be 39.

As to `COc1ccccc1/C=C/c1cc(C(N)=O)ccc1OC`, the negative-log IC50 (pIC50) in data set [1] is 5.24; in data set [2], below 4.30. Moreover, the “Ratio IC50” value in data set [3] is on record as above 8.8.

As for `COc1ccc(C(N)=O)cc1/C=C/c1ccccc1`, the pIC50 in data set [1] was 5.62; in data set [2] it was 4.44. In data set [3], the “Ratio IC50” value is on record as 15.

Consider `COc1ccc(C#N)cc1COc1ccc(Cl)c(C)c1`, for which the pIC50 in data set [1] is 5.82; in data set [2], below 4.30. For the same molecule, the “Ratio IC50” value in data set [3] is given as above 33.

For the molecule `COc1ccc(/C=C/c2cc(C(N)=O)ccc2OC)cc1`, the pIC50 in data set [1] is 5.06; in data set [2] it was 4.72. Further, the “Ratio IC50” value in data set [3] amounted to 2.2.

`CCNC(=O)c1ccc(OC)c(/C=C/c2ccc(Cl)cc2)c1`: the negative-log IC50 (pIC50) in data set [1] was 6.80; in data set [2], 4.82. Moreover, the “Ratio IC50” value in data set [3] amounted to 94. Besides, in data set [4], the microsomal CLint at 5 µM amounted to 187 µL/min/mg. In data set [5], this molecule returned a solubility at 2 h, 10000 µM of 9 µg/mL (≈ 28.5 µM).

As for `CCOc1ccc(C(N)=O)cc1/C=C/c1ccc(Cl)cc1`, the figures for the pIC50 in data set [1] and in data set [2] were 6.72 and 5.77, respectively. Besides, the “Ratio IC50” value in data set [3] worked out at 8.9. In addition, the microsomal CLint at 5 µM in data set [4] was 123 µL/min/mg. For the same molecule, the solubility at 2 h, 10000 µM in data set [5] was 10 µg/mL (≈ 33.1 µM).

Consider `Cc1cc(OCc2cccc(C#N)c2)ccc1Cl`, for which the pIC50 is 4.96 in data set [1] and 4.35 in data set [2]. Further, the “Ratio IC50” value in data set [3] is listed as 4.1.

Take `COc1ccc(C(N)=O)cc1/C=C/c1cccc(Cl)c1`: the negative logarithm of the IC50 (pIC50) is 4.62 in data set [1] and 4.82 in data set [2]. The “Ratio IC50” value in data set [3] was 0.6.

Regarding `COc1ccc(C(N)=O)cc1/C=C/c1cccc(F)c1`, the pIC50 was 5.08 in data set [1] and below 4.30 in data set [2]. In addition, the “Ratio IC50” value in data set [3] is on record as above 6.

Regarding `CN1CCN(CCOc2ccc(C(N)=O)cc2/C=C/c2ccc(Cl)cc2)CC1`, the negative logarithm of the IC50 (pIC50) was 5.02 in data set [1] and 5.12 in data set [2]. The “Ratio IC50” value in data set [3] stood at 0.8. In data set [4], the microsomal CLint at 5 µM was found to be 251 µL/min/mg. In data set [5], this molecule displayed a solubility at 2 h, 10000 µM of 164 µg/mL (≈ 410 µM).

As to `COc1ccc(C(=O)NCC(O)CO)cc1/C=C/c1ccc(Cl)cc1` (centres undefined), the negative logarithm of the IC50 (pIC50) is 6.40 in data set [1] and 4.92 in data set [2]. Moreover, in data set [4], the microsomal CLint at 5 µM turned out to be 10 µL/min/mg. In data set [5], this molecule yielded a solubility at 2 h, 10000 µM of 317 µg/mL (≈ 876 µM).

Turning to `COc1ccc(C(C)=O)cc1COc1ccc(Cl)cc1`, the negative-log IC50 (pIC50) is 5.92 in data set [1] and 4.41 in data set [2]. The “Ratio IC50” value in data set [3] worked out at 33.

As for `COc1ccc(C(N)=O)cc1/C=C/c1ccc([N+](=O)[O-])cc1`, the negative logarithm of the IC50 (pIC50) in data set [1] is 5.33; in data set [2] it was 4.66. In addition, the “Ratio IC50” value in data set [3] is reported as 4.7.

`COc1ccc(C(=O)N(C)C)cc1/C=C/c1ccc(Cl)cc1`: the pIC50 in data set [1] was 5.60; in data set [2], 4.46. Further, the “Ratio IC50” value in data set [3] is 14.

As for `COc1ccc(C(N)=O)cc1/C=C/c1ccc(C(C)(C)C)cc1`, the negative logarithm of the IC50 (pIC50) was 6.43 in data set [1] and 4.70 in data set [2]. Besides, in data set [3], the “Ratio IC50” value is 54.

On to `COc1ccc(C(N)=O)cc1/C=C/c1ccc(C(F)(F)F)cc1`, for which the negative logarithm of the IC50 (pIC50) in data set [1] is 6.06; in data set [2], 4.46. In addition, the “Ratio IC50” value in data set [3] is listed as 40.

For the molecule `COc1ccc(C(N)=O)cc1/C=C/c1cccc(C)c1`, the pIC50 was 5.41 in data set [1] and 4.64 in data set [2]. Besides, the “Ratio IC50” value in data set [3] came to 5.9.

On to `COC(=O)c1ccc(OC)c(COc2ccc(Cl)c(C)c2)c1`, for which the negative-log IC50 (pIC50) in data set [1] is 5.64; in data set [2] it was 4.64. Further, the “Ratio IC50” value in data set [3] worked out at 10.

For `COc1ccc(C(N)=O)cc1/C=C/c1cccc(C#N)c1`, the negative-log IC50 (pIC50) was 4.31 in data set [1] and 4.72 in data set [2]. In addition, the “Ratio IC50” value in data set [3] came to 0.4.

Turning to `COc1ccc(C(N)=O)cc1C(=O)Nc1ccc(Cl)cc1`, the pIC50 in data set [1] is 5.26; in data set [2], below 4.30. Further, the “Ratio IC50” value in data set [3] is given as above 9. Also, the microsomal CLint at 5 µM in data set [4] is 16 µL/min/mg. The concentration in solution in data set [5] (solubility at 2 h, 10000 µM) was 5 µg/mL (≈ 16.4 µM).

As to `COc1ccc(C(N)=O)cc1/C=C/c1ccc(C)cc1`, the pIC50 in data set [1] is 5.80; in data set [2] it was 4.32. Moreover, the “Ratio IC50” value in data set [3] worked out at 30.

For the molecule `COc1ccc(C(N)=O)cc1/C=C/c1ccccc1F`, the negative logarithm of the IC50 (pIC50) was 5.70 in data set [1] and 4.59 in data set [2]. For the same molecule, the “Ratio IC50” value in data set [3] worked out at 13.

Consider `COc1ccc(C(N)=O)cc1/C=C/c1ccc(Cl)c(Cl)c1`, for which the negative logarithm of the IC50 (pIC50) in data set [1] is 6.25; in data set [2], 4.96. Besides, the “Ratio IC50” value in data set [3] stood at 20.

Consider `COc1ccc(C(=O)O)cc1COc1ccc(Cl)c(C)c1`, for which the pIC50 in data set [1] and in data set [2] was below 4.30 in each case.

Consider `COc1ccc(C(C)=O)cc1COc1cccc(C)c1`, for which the pIC50 in data set [1] was 5.55; in data set [2], 4.62. Further, in data set [3], the “Ratio IC50” value was found to be 8.6.

As for `COc1ccc(C(N)=O)cc1/C=C/c1ccccc1Cl`, the negative-log IC50 (pIC50) in data set [1] was 4.64; in data set [2], below 4.30. Further, the “Ratio IC50” value in data set [3] was determined as 2.2.

In the case of `CCc1ccc(OC)c(COc2ccc(Cl)c(C)c2)c1`, the pIC50 in data set [1] was 4.40; in data set [2], 4.37. The “Ratio IC50” value in data set [3] amounted to 1.1.

As to `COc1ccc(C(N)=O)cc1/C=C/c1ccccc1OC(F)(F)F`, the negative-log IC50 (pIC50) in data set [1] is 5.05; in data set [2] it was 4.44. Besides, in data set [3], the “Ratio IC50” value was determined as 4.
